Compound activity as filed in PubChem BioAssay.
NR2E3 ag-1 – NR2E3 agonists in two-hybrid cells, primary screen, cell-based, luminescence, CHO-S, Gal4-NCOR/VP16-NR2E3; Photoreceptor-specific nuclear receptor (Homo sapiens), Q9Y5X4; luciferase; inhibition of corepressor binding, % at 3.98 µM; hit rate 0.35% among 360,000; AID 602229, 2012;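 active = inhibition above the mean of all tested compounds plus 3 SD, cut at about 70% in these data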;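 also: higher means lower luciferase signal from less NR2E3 corepressor binding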
COUP-TFII inh – NR2F2 transcriptional activity inhibitors, primary screen, cell-based, luciferase reporter, HEK293T, luminescence; COUP transcription factor 2 (Homo sapiens), P24468; HEK293T NGFI-A luciferase reporter; inhibition, % at 8.6 µM; hit rate 0.7% among 370,000;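 active = inhibition above a per-plate cutoff, mean inhibition of test wells between control levels plus 3 SD, cut at about 38% in these data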;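 also: cells cotransfected with COUP-TFII expression vector driving the NGFI-A reporter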
Target sequence (P24468 whole entry, looked up): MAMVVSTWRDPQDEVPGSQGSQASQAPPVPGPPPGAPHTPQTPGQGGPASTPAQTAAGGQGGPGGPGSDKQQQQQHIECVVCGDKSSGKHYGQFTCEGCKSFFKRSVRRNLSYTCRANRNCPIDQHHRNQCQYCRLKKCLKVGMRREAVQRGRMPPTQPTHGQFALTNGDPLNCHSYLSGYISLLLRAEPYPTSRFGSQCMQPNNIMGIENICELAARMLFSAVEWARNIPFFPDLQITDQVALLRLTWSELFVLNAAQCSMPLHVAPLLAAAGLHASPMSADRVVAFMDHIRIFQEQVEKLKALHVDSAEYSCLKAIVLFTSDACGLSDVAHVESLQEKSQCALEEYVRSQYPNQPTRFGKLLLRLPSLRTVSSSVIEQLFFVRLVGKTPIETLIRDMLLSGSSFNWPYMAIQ
NR2E3 ag-2 – inhibitors of NR2E3-RetCOR corepressor binding, primary screen, NR2E3 agonist project, biochemical, TR-FRET, GST-NR2E3, biotin-RetCOR; AID 2300, 2010; inhibition of corepressor binding, % at 4.78 µM; hit rate 0.12% among 320,000; 1536-well;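 active = percent inhibition above the cutoff of mean plus 3 SD of all tested compounds, set per screening campaign, cut at about 20% in these data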
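Format: 1536-well format; test system: GST-NR2E3 and biotin-RetCOR proteins; read-out basis: percent inhibition of TR-FRET ratio; timing: 5 h incubation at 4 °C; detection: time-resolved FRET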
CHT PAM – CHT positive allosteric modulators, primary screen, cell-based, membrane potential dye, choline EC20; High affinity choline transporter 1 (Homo sapiens), Q9GZV3; CHT-expressing cells; hits give high values; LV-AA mutant CHT in HEK293 cells; B-score at 10 µM; hit rate 0.49% among 310,000; AID 488977, 2010;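 active = initial fluorescence not abnormally high and integrated response B-score, plate-corrected, over 3 SD above library mean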
CHT inh – inhibitors of human choline transporter CHT; High affinity choline transporter 1 (Homo sapiens), Q9GZV3; CHT-expressing cells, membrane potential dye, choline response; hits give low values; B-score at 10 µM; hit rate 0.86% among 310,000;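 active = B-score over 3 SD under the library average, and starting fluorescence ratio not unusually high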;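 also: choline stimulus applied at its EC90 after an EC20 pre-addition; B-score computed on integrated fluorescence ratio after choline addition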
GalR3 antag – GalR3 antagonists in HEK293 cells, primary screen, cell-based, fluorescence readout; hit rate 0.44% among 360,000; HEK293 GalR3-CNG cAMP membrane potential fluorescence; galR3 body fused to GalR1 C-terminus; AID 651719, 2012; inhibition, % at 3 µM; Galanin receptor type 3 (Homo sapiens), O60755;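 active = inhibition above the screen-wide average plus 3 SD, cut at about 13% in these data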;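 also: forskolin and galanin both at EC90 stimulate the cells; cAMP rise reported by CNG channel membrane potential dye signal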
A number is an active result; i = inactive; nt = no result shown. Shown are actives, neighbours in structure and some others; about 2.3% of the full set was active somewhere.

SMILES | NR2E3 ag-1 | COUP-TFII inh | NR2E3 ag-2 | CHT PAM | CHT inh | GalR3 antag
CN(C)CCNC(=O)c1csc(Nc2cccc3ccccc23)n1 | i | i | i | i | -9.95 | i
CCOc1ccc(C(=O)CSCCC(=O)O)cc1 | i | 55.7 | i | i | i | i
COc1cc(-n2nc(C)c3c2OC(N)=C(C#N)C3c2ccccc2)c(Cl)c(Br)c1O (stereo not given) | i | i | i | i | -10 | i
CCCCCCC(=O)NC1CCCCN(Cc2ccccc2C)C1=O (stereo not given) | nt | i | nt | nt | nt | nt
CC1=C(C(=O)N2CCCC(C(=O)c3cccc(C(F)(F)F)c3)C2)OCCO1 (stereo not given) | i | i | i | i | i | i
COC(=O)CCC1NC(=O)C(Cc2c[nH]c3ccccc23)NC(=O)C2CC(=O)OC(C)C(NC(=O)C(C)NC(=O)C3CCCN3C(=O)C3CCCN3C(=O)C(C)NC(C)=O)C(=O)NC(CC(C)C)C(=O)NC(CCCCNC(=O)CCC(C(=O)NC(Cc3ccc(O)cc3)C(=O)O)NC1=O)C(=O)NC(Cc1c[nH]c3ccccc13)C(=O)N1CCCC1C(=O)NC(CO)C(=O)N2 (stereo not given) | nt | i | nt | nt | nt | nt
COc1cc(/C=C2/SC(=S)NC2=O)ccc1OS(=O)(=O)c1ccc(C)cc1 | 76.7 | nt | i | i | i | nt
O=S(=O)(c1ccccc1Br)N(Cc1cn(Cc2ccccc2)nn1)C1CC1 | nt | i | nt | nt | nt | nt
O=c1c([N+](=O)[O-])c(Cl)c2ccccc2n1Cc1ccccc1 | nt | i | nt | nt | nt | nt
CN(C)S(=O)(=O)c1ccc(Cl)c(C(=O)NCC2CCCCC2)c1 | i | i | i | i | i | i
CCOC(=O)C1=C(C)N=c2s/c(=C/c3cccc([N+](=O)[O-])c3O)c(=O)n2C1c1ccccc1 (stereo not given) | i | i | i | i | -8.02 | i
CCOc1ccc(-n2c(SCC(=O)Nc3cccc4ccccc34)nnc2-c2cccs2)cc1 | nt | i | nt | nt | nt | nt
Fc1ccc(NC2CCC23CCC(c2ccccc2)CC3)cc1C(F)(F)F (stereo not given) | nt | i | nt | nt | nt | nt
CCCCCc1ccc(S(=O)(=O)NCCc2ccncc2)cc1 | 88.4 | i | i | i | i | i
COC(=O)[C@]12C[C@H](CC(=O)NCc3ccc(C)o3)C(=O)N(Cc3cccc4ccccc34)C1=C[C@H](C(C)C)O[C@@H]2C1CC1 | nt | i | nt | nt | nt | nt
COc1ccc(CC(=O)Nc2ccccc2Oc2ccccc2)cc1 | nt | i | i | i | -6.19 | i
CCOC(=O)C1CCCN(c2nc(C)nc3c2oc2ccccc23)C1 (stereo not given) | i | i | i | i | i | i
CC(COc1ccc(CC#N)cc1)CN1CCC(C(O)(c2ccccc2)c2ccccc2)CC1 (stereo not given) | nt | i | nt | nt | nt | nt
Cc1cc(NCCCn2ccnc2)n2nc(C)c(-c3ccc(Cl)cc3)c2n1 | i | i | i | i | -5.1 | i
C=CCn1c(SCC(=O)OC)nc2sc3c(c2c1=O)CCN(C)C3 | nt | nt | i | 6.31 | i | nt
COc1ccccc1-c1cc(C(=O)Nc2cccnc2)no1 | i | i | i | 11 | i | i
Cc1sccc1C1C(C#N)=C(N)SC(N)=C1C#N | nt | nt | 35.7 | i | i | nt
CC(=O)CC[C@H]1CC[C@]2(CCCN(C(=O)c3ccco3)C2)O1 | nt | i | nt | nt | nt | nt
CN(C)CCSc1nc(N)c2c3c(sc2n1)CN(C)CC3 | i | i | i | i | -8.01 | i
COc1ccc(-c2cc(C#N)nc(N3CCN(C)CC3)n2)cc1 | i | i | i | i | i | i
SMILES | NR2E3 ag-1 | COUP-TFII inh | NR2E3 ag-2 | CHT PAM | CHT inh | GalR3 antag
NC(=O)c1cc(S(=O)(=O)N2CCCCC2)cs1 | i | i | i | i | i | i
CCCSc1nc(N)c2c3c(sc2n1)CN(C)CC3 | i | nt | i | 7.23 | i | nt
COC(=O)c1ccc2c(c1)C(C)(C)C(/C=C/c1ccccc1O)=[N+]2C | i | i | i | 7.22 | i | i
Cc1cc(C)c(C(=O)/C=C/c2ccc(C(C)C)cc2)c(=O)[nH]1 | 82.0 | i | i | i | i | i
CC(C)CNC(=O)OCc1cn(Cc2ccccc2C(F)(F)F)nn1 | nt | i | nt | nt | nt | nt
O=C(NCCc1ccccc1)OCc1cn(Cc2cc(F)ccc2F)nn1 | nt | i | nt | nt | nt | nt
Cc1[nH]c2ccccc2c1C(O)CN1CCN(c2cccc(C(F)(F)F)c2)CC1 (stereo not given) | i | i | i | i | -8.74 | i
Cc1c(Cc2ccc3c(c2)OCO3)sc(NC(=O)c2ccc3ccccc3c2)c1C(N)=O | i | i | i | i | -6.58 | nt
